From ChEMBL document CHEMBL1134325, “Diaminoindanes as microsomal triglyceride transfer protein inhibitors” (J Med Chem, 2001)

Tests used:
Rattus norvegicus [1] = assay: Inhibition of plasma triglycerides in normolipidemic rats after 6 h of 5 mg/kg oral dosing; type: functional
Procedure, shortened: (§1)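 Overnight-fasted normolipidemic rats received a single oral dose in cornstarch vehicle. Blood was drawn at 2, 6 and 24 h post-dose and assayed for triglycerides and total cholesterol, with free access to food after the 6 h sample. Value is mean percent inhibition versus a separate vehicle-treated group, unpaired t test p < 0.05, NS = no significant change, N = 6.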

Rattus norvegicus [2] = assay: Inhibition of total cholesterol in normolipidemic rats after 6 hr of 5 mg/kg oral dosing; type: functional; procedure, shortened: as §1
Rattus norvegicus [3] = assay: Inhibition of plasma triglycerides in normolipidemic rats after 24 hr of 5 mg/kg oral dosing; no significant change; type: functional, organism-based; design: dose 5 mg/kg; procedure, shortened: as §1
Rattus norvegicus [4] = assay: Inhibition of plasma triglycerides in normolipidemic rats after 24 h of 50 mg/kg oral dosing; no significant change; type: functional, organism-based; design: dose 50 mg/kg; procedure, shortened: as §1
Rattus norvegicus [5] = assay: Inhibition of plasma triglycerides in normolipidemic rats after 2 hr of 5 mg/kg oral dosing; type: functional; procedure, shortened: as §1
Rattus norvegicus [6] = assay: Inhibition of plasma triglycerides in normolipidemic rats after 6 hr of 50 mg/kg oral dosing; type: functional; procedure, shortened: as §1
Rattus norvegicus [7] = assay: Inhibition of total cholesterol in normolipidemic rats after 2 h of 5 mg/kg oral dosing; type: functional; procedure, shortened: as §1
Rattus norvegicus [8] = assay: Inhibition of total cholesterol in normolipidemic rats after 6 hr of 50 mg/kg oral dosing; type: functional; procedure, shortened: as §1
Rattus norvegicus [9] = assay: Inhibition of total cholesterol in normolipidemic rats after 2 hr of 50 mg/kg oral dosing; type: functional; procedure, shortened: as §1
[10] = target: T1, Microsomal triglyceride transfer protein large subunit (Homo sapiens, UniProt P55157); assay: In vitro inhibitory activity against MTP using MTP transfer assay
T1 sequence (P55157 whole entry): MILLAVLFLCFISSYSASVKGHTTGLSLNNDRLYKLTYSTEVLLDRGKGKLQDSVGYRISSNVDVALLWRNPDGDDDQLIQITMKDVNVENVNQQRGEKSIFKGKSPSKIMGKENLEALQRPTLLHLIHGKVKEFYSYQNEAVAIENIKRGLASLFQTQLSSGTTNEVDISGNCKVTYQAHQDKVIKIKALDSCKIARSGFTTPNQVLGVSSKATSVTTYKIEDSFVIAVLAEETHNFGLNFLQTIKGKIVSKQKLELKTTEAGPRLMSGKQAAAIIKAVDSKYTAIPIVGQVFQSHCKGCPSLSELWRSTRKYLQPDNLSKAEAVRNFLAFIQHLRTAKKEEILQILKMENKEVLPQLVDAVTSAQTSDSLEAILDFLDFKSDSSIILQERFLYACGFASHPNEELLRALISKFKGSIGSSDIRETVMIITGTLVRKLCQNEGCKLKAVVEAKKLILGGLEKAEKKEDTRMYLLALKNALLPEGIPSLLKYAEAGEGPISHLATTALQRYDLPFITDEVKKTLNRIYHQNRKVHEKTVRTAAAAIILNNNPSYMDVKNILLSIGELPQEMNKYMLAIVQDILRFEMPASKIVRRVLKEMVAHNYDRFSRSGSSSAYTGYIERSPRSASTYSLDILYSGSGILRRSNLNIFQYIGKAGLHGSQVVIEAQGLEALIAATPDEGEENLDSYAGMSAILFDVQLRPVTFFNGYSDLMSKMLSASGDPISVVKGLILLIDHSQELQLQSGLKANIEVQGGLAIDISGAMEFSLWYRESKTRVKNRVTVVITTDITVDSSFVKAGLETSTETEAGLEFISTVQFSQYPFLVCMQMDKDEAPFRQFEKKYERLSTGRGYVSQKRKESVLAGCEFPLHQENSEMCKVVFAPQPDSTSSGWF

Rattus norvegicus [11] = assay: Inhibition of total cholesterol in normolipidemic rats after 24 hr of 5 mg/kg oral dosing; no significant change; type: functional, organism-based; design: dose 5 mg/kg; procedure, shortened: as §1
Rattus norvegicus [12] = assay: Inhibition of plasma triglycerides in normolipidemic rats after 2 hr of 50 mg/kg oral dosing; type: functional; procedure, shortened: as §1
Rattus norvegicus [13] = assay: Inhibition of total cholesterol in normolipidemic rats after 24 hr of 50 mg/kg oral dosing; no significant change; type: functional, organism-based; design: dose 50 mg/kg; procedure, shortened: as §1
Rattus norvegicus [14] = assay: Inhibition of total cholesterol in normolipidemic rats after 2 hr of 50 mg/kg oral dosing; no significant change; type: functional, organism-based; design: dose 50 mg/kg; procedure, shortened: as §1
Rattus norvegicus [15] = assay: Inhibition of plasma triglycerides in normolipidemic rats after 24 hr of 50 mg/kg oral dosing; No significant change; type: functional, organism-based; design: dose 50 mg/kg; procedure, shortened: as §1
Rattus norvegicus [16] = assay: Inhibition of plasma triglycerides in normolipidemic rats after 6 h of […] mg/kg oral dosing; no significant change; type: functional, organism-based; design: dose 50 mg/kg
Rattus norvegicus [17] = assay: Inhibition of plasma triglycerides in normolipidemic rats after 2 hr of 50 mg/kg oral dosing; no significant change; type: functional, organism-based; design: dose 50 mg/kg; procedure, shortened: as §1
Rattus norvegicus [18] = assay: Inhibition of total cholesterol in normolipidemic rats after 6 h of […] mg/kg oral dosing; no significant change; type: functional, organism-based; design: dose 50 mg/kg
[19] = target: Apolipoprotein B-100 (Homo sapiens) (UniProt P04114); assay: Inhibition of apolipoprotein B (apoB) secreted by human hepatoma cells (Hep G2) at 100 nM
Chain of Apolipoprotein B-100 (Homo sapiens) (P04114 whole entry): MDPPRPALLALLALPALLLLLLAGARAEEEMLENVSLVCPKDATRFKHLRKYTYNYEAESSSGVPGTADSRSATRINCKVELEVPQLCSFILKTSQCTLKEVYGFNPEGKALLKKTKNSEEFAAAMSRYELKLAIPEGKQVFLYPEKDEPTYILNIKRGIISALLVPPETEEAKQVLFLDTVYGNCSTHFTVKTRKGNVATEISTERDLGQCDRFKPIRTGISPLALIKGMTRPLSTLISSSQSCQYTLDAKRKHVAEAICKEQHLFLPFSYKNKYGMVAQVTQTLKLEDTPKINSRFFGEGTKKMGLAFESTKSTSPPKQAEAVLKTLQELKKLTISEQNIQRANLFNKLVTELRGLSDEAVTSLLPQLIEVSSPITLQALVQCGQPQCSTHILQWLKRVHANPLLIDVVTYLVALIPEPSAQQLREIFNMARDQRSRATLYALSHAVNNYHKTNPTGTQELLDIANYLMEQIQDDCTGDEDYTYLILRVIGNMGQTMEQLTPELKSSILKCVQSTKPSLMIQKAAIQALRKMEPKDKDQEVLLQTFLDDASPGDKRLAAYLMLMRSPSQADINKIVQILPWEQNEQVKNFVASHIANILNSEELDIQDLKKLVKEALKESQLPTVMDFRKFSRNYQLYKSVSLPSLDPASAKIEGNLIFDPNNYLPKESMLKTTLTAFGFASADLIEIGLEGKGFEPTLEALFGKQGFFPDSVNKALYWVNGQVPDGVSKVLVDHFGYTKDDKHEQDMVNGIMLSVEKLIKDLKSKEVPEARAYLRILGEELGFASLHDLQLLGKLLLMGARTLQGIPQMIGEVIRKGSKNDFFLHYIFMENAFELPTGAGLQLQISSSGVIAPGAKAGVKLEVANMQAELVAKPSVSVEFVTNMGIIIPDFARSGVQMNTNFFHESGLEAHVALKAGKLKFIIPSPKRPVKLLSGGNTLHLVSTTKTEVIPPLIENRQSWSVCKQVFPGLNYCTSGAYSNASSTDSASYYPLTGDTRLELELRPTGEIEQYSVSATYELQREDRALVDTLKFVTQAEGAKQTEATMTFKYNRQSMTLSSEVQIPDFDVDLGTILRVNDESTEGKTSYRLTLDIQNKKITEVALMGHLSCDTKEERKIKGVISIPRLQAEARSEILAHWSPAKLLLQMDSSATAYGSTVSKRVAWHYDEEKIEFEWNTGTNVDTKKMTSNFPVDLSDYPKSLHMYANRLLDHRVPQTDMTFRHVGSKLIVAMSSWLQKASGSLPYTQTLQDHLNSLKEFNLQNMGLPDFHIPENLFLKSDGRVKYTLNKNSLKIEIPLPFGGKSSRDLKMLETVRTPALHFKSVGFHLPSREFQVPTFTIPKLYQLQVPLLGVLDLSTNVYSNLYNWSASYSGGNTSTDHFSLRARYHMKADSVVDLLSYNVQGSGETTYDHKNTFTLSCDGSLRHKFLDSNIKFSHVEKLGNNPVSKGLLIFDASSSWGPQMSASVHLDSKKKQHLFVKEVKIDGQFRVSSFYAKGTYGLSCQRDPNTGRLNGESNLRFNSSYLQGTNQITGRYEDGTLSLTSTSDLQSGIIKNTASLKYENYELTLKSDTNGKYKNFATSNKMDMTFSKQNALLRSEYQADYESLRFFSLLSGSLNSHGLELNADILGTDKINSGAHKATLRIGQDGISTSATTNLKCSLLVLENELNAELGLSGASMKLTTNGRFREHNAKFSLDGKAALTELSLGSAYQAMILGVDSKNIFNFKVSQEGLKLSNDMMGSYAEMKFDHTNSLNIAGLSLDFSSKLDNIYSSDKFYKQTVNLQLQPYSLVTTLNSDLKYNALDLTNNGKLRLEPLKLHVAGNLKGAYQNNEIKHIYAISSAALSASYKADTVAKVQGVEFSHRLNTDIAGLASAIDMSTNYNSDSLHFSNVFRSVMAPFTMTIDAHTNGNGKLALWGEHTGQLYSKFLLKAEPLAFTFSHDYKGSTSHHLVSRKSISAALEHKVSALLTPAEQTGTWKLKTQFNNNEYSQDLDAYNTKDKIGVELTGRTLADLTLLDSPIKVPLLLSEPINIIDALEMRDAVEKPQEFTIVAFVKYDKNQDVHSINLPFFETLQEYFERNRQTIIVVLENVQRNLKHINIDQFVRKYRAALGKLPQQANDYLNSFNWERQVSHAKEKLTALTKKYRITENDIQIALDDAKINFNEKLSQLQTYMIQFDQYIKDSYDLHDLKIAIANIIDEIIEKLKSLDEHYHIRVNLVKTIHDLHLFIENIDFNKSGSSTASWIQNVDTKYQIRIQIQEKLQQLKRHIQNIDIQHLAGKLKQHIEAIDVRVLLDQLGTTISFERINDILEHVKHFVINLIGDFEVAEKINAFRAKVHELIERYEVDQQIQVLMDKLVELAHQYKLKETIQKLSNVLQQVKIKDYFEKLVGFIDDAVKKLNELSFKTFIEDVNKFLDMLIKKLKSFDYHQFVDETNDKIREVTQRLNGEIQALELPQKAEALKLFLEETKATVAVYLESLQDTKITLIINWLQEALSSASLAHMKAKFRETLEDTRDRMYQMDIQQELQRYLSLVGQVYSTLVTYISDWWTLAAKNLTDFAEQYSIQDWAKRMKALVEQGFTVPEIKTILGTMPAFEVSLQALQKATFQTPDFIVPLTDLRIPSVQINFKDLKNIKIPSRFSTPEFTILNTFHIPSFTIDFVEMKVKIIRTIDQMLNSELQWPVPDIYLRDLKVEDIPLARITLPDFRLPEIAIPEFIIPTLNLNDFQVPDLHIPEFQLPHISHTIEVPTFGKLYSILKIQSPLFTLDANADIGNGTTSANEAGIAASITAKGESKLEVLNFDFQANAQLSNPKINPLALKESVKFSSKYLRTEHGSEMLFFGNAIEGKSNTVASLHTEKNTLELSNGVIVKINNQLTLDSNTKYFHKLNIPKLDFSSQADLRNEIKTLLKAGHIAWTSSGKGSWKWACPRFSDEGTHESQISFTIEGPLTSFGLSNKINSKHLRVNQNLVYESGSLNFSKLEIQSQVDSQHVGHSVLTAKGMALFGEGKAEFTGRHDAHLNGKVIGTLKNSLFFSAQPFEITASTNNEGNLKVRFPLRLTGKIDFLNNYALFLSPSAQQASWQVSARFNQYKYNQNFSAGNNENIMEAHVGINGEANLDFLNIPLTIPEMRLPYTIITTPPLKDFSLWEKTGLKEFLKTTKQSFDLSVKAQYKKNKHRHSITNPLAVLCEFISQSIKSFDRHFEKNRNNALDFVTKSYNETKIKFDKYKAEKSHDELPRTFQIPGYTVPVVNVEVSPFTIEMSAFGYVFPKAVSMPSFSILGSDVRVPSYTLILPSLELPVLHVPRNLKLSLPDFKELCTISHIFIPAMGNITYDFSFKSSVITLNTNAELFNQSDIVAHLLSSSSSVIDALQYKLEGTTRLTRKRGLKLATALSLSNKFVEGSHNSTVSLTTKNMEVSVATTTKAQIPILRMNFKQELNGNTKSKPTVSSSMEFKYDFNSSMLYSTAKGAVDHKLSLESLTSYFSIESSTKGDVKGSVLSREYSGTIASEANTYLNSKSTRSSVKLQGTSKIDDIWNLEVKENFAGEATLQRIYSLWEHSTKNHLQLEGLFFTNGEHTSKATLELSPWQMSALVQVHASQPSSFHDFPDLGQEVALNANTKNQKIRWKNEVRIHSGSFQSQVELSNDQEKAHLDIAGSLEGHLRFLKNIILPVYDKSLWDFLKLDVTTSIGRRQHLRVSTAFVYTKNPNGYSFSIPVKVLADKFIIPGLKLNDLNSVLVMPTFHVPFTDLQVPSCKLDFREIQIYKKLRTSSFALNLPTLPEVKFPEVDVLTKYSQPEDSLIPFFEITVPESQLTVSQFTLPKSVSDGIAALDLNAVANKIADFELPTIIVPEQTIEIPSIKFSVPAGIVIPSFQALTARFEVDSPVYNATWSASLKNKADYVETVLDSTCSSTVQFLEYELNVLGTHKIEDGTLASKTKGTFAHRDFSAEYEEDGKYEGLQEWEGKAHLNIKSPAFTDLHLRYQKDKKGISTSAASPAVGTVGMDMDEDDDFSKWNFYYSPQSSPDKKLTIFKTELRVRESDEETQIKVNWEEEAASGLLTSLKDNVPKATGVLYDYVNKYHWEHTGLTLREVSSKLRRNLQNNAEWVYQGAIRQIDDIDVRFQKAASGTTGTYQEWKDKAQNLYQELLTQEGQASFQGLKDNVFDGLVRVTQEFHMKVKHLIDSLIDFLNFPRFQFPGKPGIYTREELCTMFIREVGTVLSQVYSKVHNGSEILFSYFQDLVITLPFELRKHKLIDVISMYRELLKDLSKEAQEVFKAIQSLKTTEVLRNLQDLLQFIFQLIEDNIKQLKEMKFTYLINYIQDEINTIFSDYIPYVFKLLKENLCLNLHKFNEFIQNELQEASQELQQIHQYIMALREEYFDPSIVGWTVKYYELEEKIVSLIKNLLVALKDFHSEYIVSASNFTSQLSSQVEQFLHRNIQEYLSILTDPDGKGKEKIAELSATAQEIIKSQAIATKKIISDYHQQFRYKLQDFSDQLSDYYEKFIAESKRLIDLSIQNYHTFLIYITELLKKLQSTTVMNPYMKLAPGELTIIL

Row | IC50 [10] [nM] | inhibition [19] [%] | SMILES | Reduction (Rattus norvegicus [1]) [%] | Reduction (Rattus norvegicus [2]) [%] | NS (Rattus norvegicus [3]) | NS (Rattus norvegicus [4]) | Reduction (Rattus norvegicus [5]) [%] | Reduction (Rattus norvegicus [6]) [%] | Reduction (Rattus norvegicus [7]) [%] | Reduction (Rattus norvegicus [8]) [%] | Reduction (Rattus norvegicus [9]) [%] | NS (Rattus norvegicus [11]) | Reduction (Rattus norvegicus [12]) [%] | NS (Rattus norvegicus [13]) | NS (Rattus norvegicus [14]) | NS (Rattus norvegicus [15]) | NS (Rattus norvegicus [16]) | NS (Rattus norvegicus [17]) | NS (Rattus norvegicus [18])
1 | 70 | – | COC(=O)N[C@@H]1Cc2ccc(NC(=O)c3cccc(C)c3-c3ccc(C(F)(F)F)cc3)cc2C1 | 71 | 45 | no significant change | no significant change | 85 | 74 | 33 | 43 | 27 | no significant change | 78 | no significant change | – | – | – | – | –
2 | 170 | – | COC(=O)N[C@H]1Cc2ccc(NC(=O)c3cc(C)ccc3-c3ccc(C(F)(F)F)cc3)cc2C1 | – | – | – | – | – | – | – | – | – | – | – | no significant change | no significant change | no significant change | no significant change | no significant change | no significant change
3 | 410 | 30 | Cc1cccc(C(=O)Nc2ccc3c(c2)C[C@H](NCc2ccccn2)C3)c1-c1ccc(C(F)(F)F)cc1 | – | – | – | – | – | – | – | – | – | – | – | – | – | – | – | – | –
